The record followed here is PubChem BioAssay.

A number with no mark means an inactive call. Records with an inconclusive call do not appear. Calls of active or inactive are those of the source.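 How the source made its calls, unless noted: active means viability increase at or above a cutoff of the median across tested compounds plus 3 SD (cut at about 8.5% in these data, passing the limit was not always enough); inconclusive means some gains above the cutoff, reason not given; inactive means the rest.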

Experiment [1] is described as follows: S. cerevisiae growth inhibition in permissive medium (OD615), pilot counter-assay for S. cerevisiae lifespan shortening project, permissive growth control (AID 705;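 active means growth inhibition above 25% in both replicates, a cutoff set 3 SD above the mean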). Conditions: OD615, 24 h, at 10 µM, active compounds read high. The method, boiled down:
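System: Engineered DeaD yeast | Buffer or medium: SC raffinose/galactose permissive medium | Incubation: Cells pre-grown 4 h, then 24 h compound exposure, 30 °C humidified | Measured by: Absorbance (optical density) at 615 nm | Read-out: Reduction in yeast growth (OD615)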

A short description of experiment [2]: S. cerevisiae growth inhibition in restrictive medium, OD615, pilot screen, restrictive growth control, yeast lifespan reduction project (AID 706;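 active means growth inhibition above a set limit, 3 SD over mean compound inhibition, in both replicates, cut at about 43% in these data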;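 further: modified DeaD lifespan yeast strain shifted to restrictive glucose medium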). As to conditions: OD615, 48 h, at 10 µM, active compounds read high. The method, boiled down:
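Material: modified S. cerevisiae; Medium: glucose-based CSMM-D restrictive medium; Compound dosing: one concentration, 10 µM final, 0.25% DMSO; Incubation: 48 h compound exposure at 30 °C; Measured by: OD615.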

Experiment [3] can be described thus: doxorubicin toxicity protection in MRP-1 cells – H69AR cells, CellTiter-Glo, duplicate, MRP-1 activator project, pilot screen (AID 807).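 Further: compound pretreatment 18-22 h then 72 h combined with doxorubicin; 0% = doxorubicin alone and 100% = vehicle without doxorubicin.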 Conditions: H69AR viability with doxorubicin, CellTiter-Glo luminescence; at 10 µM; active compounds read high.
Experiment [4] is described as follows: viability of HCT116 without oncogenic beta-catenin – human colon tumor cells, pilot screen (AID 823;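 active means cell viability at or below a set limit in both duplicate runs, the limit being the all-compound median minus 4 SD, cut at about 23% in these data, passing the limit was not always enough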;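 further: 0% = wells killed by 20 µM Hyamine and 100% = untreated DMSO cell wells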). As to conditions: HCT116 beta-catenin knockout viability, CellTiter-Glo, 60 h; at 10 µM; active compounds read low.
A short description of experiment [5]: viability of PTEN-null HCT116 cells – cell-based, HCT116 clonal line, CellTiter-Glo, pilot screen (AID 824;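 active means viability at or below 27.92% in each of two runs, the all-compound median minus 4 SD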;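 further: 0% = 20 µM Hyamine control and 100% = vehicle cell control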). Conditions: HCT116 PTEN-deleted viability, 60 h, at 10 µM, active compounds read low.
Experiment [6] in a line: RAM pathway blockade in budding yeast – dse1pr::URA3 reporter, 5-FOA selection, pilot screen (AID 869;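 active means inhibition over a set limit, the all-compound mean plus 3 SD, in both replicate runs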;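 further: 0% = DMSO wells with no growth and 100% = 10 µM 1-NA-PP1 with full growth; RAM network block rescues cells from 5-FOA so hits raise OD615 growth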). Conditions: S. cerevisiae dse1pr::URA3 5-FOA growth, OD615, 2 d; at 10 µM; active compounds read high; strain carries analog-sensitive mutant Cbk1 kinase.
Experiment [7] in a line: RAM signaling pathway blockade in yeast – S. cerevisiae, Pdr1DBD-CYC8 efflux-inhibited sensitized strain, primary screen (AID 1298;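 active means RAM network inhibition above 8.4% in each of two replicates, 3 SD over the compound average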;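 further: 0% = DMSO untreated cells without growth and 100% = 10 µM 1-NA-PP1 full growth; higher means more yeast growth rescued from 5-FOA killing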). As to conditions: S. cerevisiae cbk1-as DSE1-URA3 strain, 5-FOA growth OD615, 2 d; at 50 µM; active compounds read high.

Turning to `O=C(Nc1nnc(-c2ccc(Cl)cc2)o1)c1ccccc1Br`, the growth inhibition in experiment [1] was 0.92%; in experiment [2], 20.1%. Moreover, the viability increase in experiment [3] is -3.81%. Moreover, the viability in experiment [4] was 68.8%; in experiment [5] it was 60.9%. The inhibition in experiment [6] was 0.69%. For the same molecule, the RAM network inhibition in experiment [7] was 1.62%.

With `Cc1nc(CCNC(=O)COc2ccccc2)cs1`, the growth inhibition was -11% in experiment [1] and -3.25% in experiment [2]. For the same molecule, the viability increase in experiment [3] is -0.26%. For the same molecule, the results for the viability in experiment [4] and in experiment [5] were 103% and 96.5%, respectively. Further, the inhibition in experiment [6] was 1.14%. Besides, the RAM network inhibition in experiment [7] is 7.03%.

`COc1ccc(NC(=O)C2CCCN(S(=O)(=O)c3cccc4cccnc34)C2)cc1` (stereo unspecified): the growth inhibition was -12.6% in experiment [1] and 4.72% in experiment [2]. Further, the viability increase in experiment [3] was -0.46%. The values for the viability in experiment [4] and in experiment [5] were 88.2% and 85.5%, respectively. The inhibition in experiment [6] was 2.36%. Further, in experiment [7], the RAM network inhibition was 6.27%.

With `CCCN(CC1CC1)S(=O)(=O)c1ccc(S(N)(=O)=O)cc1`, the growth inhibition is -8.54% in experiment [1] and 0.87% in experiment [2]. For the same molecule, the viability increase in experiment [3] is -1.41%. In addition, the viability was 100% in experiment [4] and 90.3% in experiment [5]. For the same molecule, in experiment [6], the inhibition was 0.505%. Besides, the RAM network inhibition in experiment [7] is 1.48%.

Regarding `CCOc1ccc(N=C2NC(=O)C(CC(=O)O)S2)cc1` (stereo unspecified), the growth inhibition is -5.86% in experiment [1] and 3% in experiment [2]. Besides, the viability increase in experiment [3] was -0.06%. The viability is 104% in experiment [4] and 101% in experiment [5]. Further, in experiment [6], the inhibition is 2.49%. In experiment [7], the RAM network inhibition is 2.45%.

On to `O=C(CCCCC(=O)N1CCN(c2ccccc2)CC1)N1CCN(c2ccccc2)CC1`, for which the growth inhibition in experiment [1] was -2.23%; in experiment [2], 8.9%. Besides, the viability increase in experiment [3] is 0.82%. The viability is 94.6% in experiment [4] and 86% in experiment [5]. Moreover, the inhibition in experiment [6] is 1.74%. For the same molecule, in experiment [7], the RAM network inhibition was -0.46%.

Turning to `COc1cc(OC)c(Cl)cc1N`, the values for the growth inhibition in experiment [1] and in experiment [2] were -8.61% and -16.7%, respectively. In addition, the viability increase in experiment [3] was -2.54%. Moreover, the values for the viability in experiment [4] and in experiment [5] were 98% and 95.7%, respectively. In addition, the inhibition in experiment [6] was 1.47%. Besides, in experiment [7], the RAM network inhibition was 2.8%.

For the molecule `Cn1cccc1Cc1nnc(SCC(=O)Nc2nccs2)n1CCc1ccccc1`, the growth inhibition in experiment [1] is 19.9%; in experiment [2], 62.6% (active). In addition, the viability increase in experiment [3] was -2.32%. For the same molecule, the viability was 103% in experiment [4] and 85.8% in experiment [5]. In experiment [6], the inhibition is 1.12%. The RAM network inhibition in experiment [7] is 2.48%.

With `CC1C(=O)CC(c2ccccc2)N(C)C1c1ccccc1` (stereo unspecified), the growth inhibition is -16% in experiment [1] and -18% in experiment [2]. Also, the viability increase in experiment [3] is -4.71%. Also, the results for the viability in experiment [4] and in experiment [5] were 82.8% and 84.1%, respectively. The inhibition in experiment [6] was 2.57%. The RAM network inhibition in experiment [7] is 8%.

Consider `OCCCc1nc2n(n1)C(c1ccccc1)C=C(c1ccccc1)N2` (stereo unspecified), for which the growth inhibition in experiment [1] is -7.07%; in experiment [2], 1.69%. For the same molecule, the viability increase in experiment [3] was -2.67%. Further, the viability is 97.1% in experiment [4] and 89.1% in experiment [5]. For the same molecule, the inhibition in experiment [6] is 0.59%. Besides, the RAM network inhibition in experiment [7] was 0.53%.

`CC1(C)CC(=O)C=C(NCc2cccnc2)C1`: the growth inhibition was -4.83% in experiment [1] and -11.8% in experiment [2]. Moreover, the viability increase in experiment [3] is -1.4%. For the same molecule, the viability in experiment [4] was 92.2%; in experiment [5], 94.9%. Besides, in experiment [6], the inhibition is -0.505%. In experiment [7], the RAM network inhibition is 1.01%.

Consider `COc1ccc(CC(=O)Nc2cc(=O)n(C)c(=O)n2C)cc1`, for which the growth inhibition in experiment [1] was -5.75%; in experiment [2], -4.35%. The viability increase in experiment [3] was 0.44%. For the same molecule, the viability in experiment [4] was 102%; in experiment [5] it was 91%. Also, in experiment [6], the inhibition is 1.85%. Besides, the RAM network inhibition in experiment [7] was -2.12%.

`CC(C)(C)NC(=O)c1cnn2c1NC(c1ccc(F)cc1)CC2C(F)(F)F` (stereo unspecified): the growth inhibition in experiment [1] was -14.6%; in experiment [2] it was -18.1%. In experiment [3], the viability increase was -0.08%. In addition, the viability in experiment [4] is 89.5%; in experiment [5] it was 87.1%. Moreover, the inhibition in experiment [6] is 3.81%. Besides, in experiment [7], the RAM network inhibition is 6.9%.

Turning to `CCOc1ccc(-c2nc(-c3ccccc3)no2)cc1OCC`, the growth inhibition in experiment [1] is -16.6%; in experiment [2], -29.6%. Besides, the viability increase in experiment [3] is 2.12%. Further, the viability was 106% in experiment [4] and 91% in experiment [5]. Further, in experiment [6], the inhibition is 3.66%. Also, the RAM network inhibition in experiment [7] is 5.86%.

As to `CCN1C(=O)c2ccccc2S(=O)c2ccc(C(=O)NCCCN3CCCC3=O)cc21` (stereo unspecified), the growth inhibition is -7.88% in experiment [1] and -6.62% in experiment [2]. Besides, the viability increase in experiment [3] was -3.1%. The viability in experiment [4] is 97.5%; in experiment [5], 87.7%. For the same molecule, in experiment [6], the inhibition is 0.64%. Further, the RAM network inhibition in experiment [7] was -1.15%.

As for `CCc1nnc(NC(=O)CSc2nnc(Cc3cccn3C)n2CCOC)s1`, the growth inhibition was -4.61% in experiment [1] and 32.5% in experiment [2]. For the same molecule, the viability increase in experiment [3] is -0.66%. The viability in experiment [4] was 96.8%; in experiment [5], 98.3%. Also, the inhibition in experiment [6] is 0.98%. The RAM network inhibition in experiment [7] is 2.84%.

In the case of `CS(=O)(=O)c1ccc(N)cc1`, the values for the growth inhibition in experiment [1] and in experiment [2] were -13.1% and -8.62%, respectively. The viability increase in experiment [3] was -2.37%. The viability in experiment [4] is 103%; in experiment [5], 88.9%. In addition, in experiment [6], the inhibition was 2.72%. Moreover, the RAM network inhibition in experiment [7] was 1.16%.

For `COc1ccc(N2C(=O)C3CCCN3C2c2cccc(C)c2)cc1` (stereo unspecified), the values for the growth inhibition in experiment [1] and in experiment [2] were 2.65% and 15%, respectively. In addition, the viability increase in experiment [3] was -3.13%. In addition, the viability was 97.4% in experiment [4] and 100% in experiment [5]. For the same molecule, the inhibition in experiment [6] was 1.83%. Further, the RAM network inhibition in experiment [7] is -1.25%.
